The series deals with MS2 coat protein. Kind of series: apparent Kd, MS2 coat protein; higher = weaker binding; RNA-MaP array; FMN 200 µM where present. In outline:
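Stalled E. coli RNA polymerase transcribed each design on Illumina sequencing-chip clusters. The clusters were titrated with SNAP-549-labelled MS2 coat protein, starting at 0.7 or 1.5 nM and doubling up to 3 µM, first without ligand and then with constant ligand, in 100 mM Tris-HCl pH 7.5, 80 mM KCl, 4 mM MgCl2, BSA, DTT, yeast tRNA and Tween-20. Green signal was normalised to red-channel RNA signal and to the control-cluster median Fmax. The apparent Kd is the median of filtered binding-curve fits made for each cluster.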

Where [1] appears, read: designed as: ON switch for flavin mononucleotide, no ligand.
The mark [2] stands for this setting: ligand present: flavin mononucleotide, designed as: ON switch for flavin mononucleotide.
Where [3] appears, read: designed as: OFF switch for flavin mononucleotide, no ligand.
Where [4] appears, read: ligand present: flavin mononucleotide, designed as: OFF switch for flavin mononucleotide.

Consider “AGAUGGUAGAGAGGAUAUCAUGUGCUGACAUGAGGAUCACCCAUGUAGGGACGUCGGUCCAAUUAUGAGAAGGCUCUACCAUCU”, for which the “apparent Kd” value was 0.0856 µM under setting [1] and 0.0559 µM under setting [2].
“UUCAUCAAUGAAGGAUAUCUAUGUCCAACAUGAGGAUCACCCAUGUUGAGGAUUACCUAUGUGUAGGAGAAGGUCAAUAUAACU”: the “apparent Kd” value runs as follows: under setting [1], 0.00653 µM; under setting [2], 0.00593 µM.
As to “UGUAUGGACAGAGGAUAUACGUGCUAGAGAUACUAGCUAAUAAUCCUUACAUGAGGAUCACCCAUGUAGAAGGCUGUCCAUACU”, the “apparent Kd” value turned out to be 0.0205 µM under setting [3] and 0.0456 µM under setting [4].
Consider “ACGACUAGAGGAUAUACAUGAGGAUCACCCAUGUAACUGUCAGGAAACUGACGGAGAUGUAGAAGGCUAGUCGA”, for which the “apparent Kd” value under setting [3] came out at 0.0168 µM and the “apparent Kd” value under setting [4] was 0.0374 µM.
With “CUCAAGUGAGGAUAUAUACUUCCAUCAUUUGAGAUAGAAGUAUAGAAGGCACAUGAGGAUCACCCAUGUAUAAC”, the “apparent Kd” value under setting [3] was determined as 0.136 µM and the “apparent Kd” value under setting [4] came out at 0.0397 µM.
Regarding “CUUUCGUGAGGAUAUGUGGCUUCAAUCGUGAGAUCGAGGCUACAGAAGGCACAUGAGGAUCACCCAUGUUCCUC”, the “apparent Kd” value by setting is: under setting [3], 0.0379 µM; under setting [4], 0.388 µM.
The matching figures for “AAAGCAACAUGAGGAUCACCCAUGUAGGAUAUCGCUAUUGUAAUCAUGAAACAUGAUUACAAUAGCGAGAAGGACAUAUGCUUU”: 0.00677 µM and 0.00948 µM.
The matching figures for “CUUUUGUGAGGAUAUCAGUAUUAAAUAAAUAAAAUUACUACUGAGAAGGCACAUGAGGAUCACCCAUGUUCCUC”: 0.0334 µM and 0.201 µM.
Consider “UAGUAUAAGGGCAUUAAACAUGAGGAUCACCCAUGUACGUUAGAGGAUAUGCAUUUCAGUUGAGAGUAGAAGGUUAGAGAAGGG”, for which the “apparent Kd” value under setting [3] was 0.0451 µM and the “apparent Kd” value under setting [4] is 0.0474 µM.
The matching figures for “AGAAACUACGAGAAGGACAUGUGGUCCUUCAGUAACAUGAGGAUCACCCAUGUAGGAUAUCGUAGUUUCAGGAUCGUGAGAUCA”: 0.15 µM and 0.0191 µM.
Consider “AAAUUCAGAGGAUAUGCGCAUAGAUAAGACUUUGUUUCUUAACAUGAGGAUCACCCAUGUAGAAGGCUGUAAAA”, for which the “apparent Kd” value reads like this: under setting [3], 0.0194 µM; under setting [4], 0.0198 µM.
For “GACAUACAUGAGGAUCACCCAUGUUCAGAAGGACAAGGAUAUGUGUGGAAACCAUACUAUACAGAAGGUGUCUGUC”, the “apparent Kd” value was 0.0376 µM under setting [1] and 0.0199 µM under setting [2].
For the sequence “UAUUAGCUAGGAUAUACAUGAGGAUCACCCAUGUCACGGGUCCACUCGUCCUAUGCGUGUAGAAGGAGCGACCC”, the “apparent Kd” value stood at 0.0206 µM under setting [3] and 0.0224 µM under setting [4].
For “CGUAGUUGGUAAGGAUAUCCUACACUGUUCUGACCCGUGCAAGCUACAUGAGGAUCACCCAUGUGGGAGAAGGUGCGUCAACGC”, in that order: 0.0184 µM and 0.0196 µM.
With “GGGUACAUCGGAGGAUAUCAUGUAAAUACAUGAGGAUCACCCAUGUCGAUGGAGACAUCGGAGAUUGAGAAGGCCGAUGUACGG”, the “apparent Kd” value is, setting by setting: under setting [1], 0.16 µM; under setting [2], 0.00904 µM.
On to “ACUGGGCGCCAACCCAUGUCUAUGGAGGAUAUUACUGCCGGUAUCUCACAUGAGGAUCACCCAUGUAAGAAGGCCAUAAGCACA”, for which the “apparent Kd” value by setting is: under setting [3], 0.0343 µM; under setting [4], 0.176 µM.
On to “GUCUACCUAGGAUAUACAUGAGGAUCACCCAUGUACAGUUUCGUCUAGGGAUACUCGCGUAGAAGGAGGUAGAU”, for which the “apparent Kd” value turned out to be 0.0322 µM under setting [3] and 0.0229 µM under setting [4].
The matching figures for “GCACUUUUAUUUGAACCGAUACGAACAUGAGGAUCACCCAUGUAGGAUAUGCUUAAAGUUGUGAUGCAGAAGGACAUUUAGUGC”: 0.00918 µM and 0.0107 µM.
As to “AAUAAACUCACAGGAUAUAGCAGCGGUCGCGUGAACUUACAGGCGACGAGGCUAGAAGGGUGACCACAUGAGGAUCACCCAUGU”, the “apparent Kd” value came out at 0.817 µM under setting [1] and 0.219 µM under setting [2].
On to “CUUUUGUGAGGAUAUCAGUAGUAGAACAAUAGUACUACUACUGAGAAGGCACAUGAGGAUCACCCAUGUUUCUC”, for which the “apparent Kd” value was found to be 0.0623 µM under setting [3] and 0.302 µM under setting [4].
“GUGGUACAUGAGGAUCACCCAUGUUAGGAUAUCGCGUGAGGUUUUACUUCCGCACACACGAGAAGGGACGUCUU”: the “apparent Kd” value under setting [3] was found to be 0.0329 µM and the “apparent Kd” value under setting [4] was determined as 0.028 µM.
On to “AAUUUACAUGAGGAUCACCCAUGUGAGGAUAUAUAUACAUGCUUGUUAUUGCGUGUGUGUAGAAGGCGCGUGAU”, for which the “apparent Kd” value runs as follows: under setting [3], 0.0647 µM; under setting [4], 0.115 µM.
Turning to “UUCGAGUUGCAAGGAUAUCUUAUUUAGAUUUUAAGAGAAGGUGCUUCACAGCUACAUGAGGAUCACCCAUGUCUUUCUUCUUAU”, the “apparent Kd” value reads like this: under setting [1], 0.0297 µM; under setting [2], 0.0237 µM.
As for “GACUUGUAUGAGAAGGGACAUGGACUAGAUGUGACAUGAGGAUCACCCAUGUCAGGAUAUCAAGCGACCCGUAGCCGAUAGGCG”, the “apparent Kd” value reads like this: under setting [3], 0.0105 µM; under setting [4], 0.046 µM.
As for “ACUGGUGCAGGAUAUGCAAUCGUGCUUCGGCACGUAAGAUCACAUGAGGAUCACCCAUGUAGAAGGGCACCAGU”, the “apparent Kd” value stood at 0.0203 µM under setting [3] and 0.0657 µM under setting [4].
With “CUGCAACAUGAGGAUCACCCAUGUAACCCAAUUAUAGGAUAUGUGAUGGUGAUCGACAUGACAGAAGGGUGAUUGG”, the “apparent Kd” value is 0.0388 µM under setting [1] and 0.149 µM under setting [2].
Regarding “CAGAAGUCAGGAUAUGCUGCUCGUCACUUGCGUGAUGAGUAGCAGAAGGGACAUGAGGAUCACCCAUGUAAAGG”, the “apparent Kd” value by setting is: under setting [3], 0.16 µM; under setting [4], 0.417 µM.
On to “ACAUGAGGAUCACCCAUGUAUUUGUAGGAUAUACACAAUUCUUUAUUACUCUAAUUAAUAUGUUUGUAGAAGGACACUGCAUGA”, for which the “apparent Kd” value by setting is: under setting [3], 0.00971 µM; under setting [4], 0.00952 µM.
“AUGACAGGCAAAGCGCAACGGCAAACAUGAGGAUCACCCAUGUAGGAUAUGCUACACAAAGUGUAGCAGAAGGACAUACGACGA”: the “apparent Kd” value under setting [3] is 0.0364 µM and the “apparent Kd” value under setting [4] stood at 0.0752 µM.
Regarding “GUACUGACAGGAUAUACAUGAGGAUCACCCAUGUCCUUAUGCUGACAAAAGUCAGCGAGUAGAAGGGUCUGUAC”, the “apparent Kd” value runs as follows: under setting [3], 0.101 µM; under setting [4], 0.603 µM.
As for “GAGAAGAAGUUAGGAUAUUGGAUAGGGACGGAAUAAGAAGGAGCAAGACAUGAGGAUCACCCAUGUGUAGAAGAAGAGAUCCUC”, the “apparent Kd” value reads like this: under setting [3], 0.52 µM; under setting [4], 0.384 µM.
Regarding “AUCAGCUCGUGAGGAUAUACAACACUGCUUCGGCAGUGUAUUAAGAUCACAUGAGGAUCACCCAUGUAGAAGGCACGAGCUGAU”, the “apparent Kd” value runs as follows: under setting [3], 0.0135 µM; under setting [4], 0.278 µM.
For the sequence “ACAUUGCGAGGAUAUACAUGAGGAUCACCCAUGUGGUAGUGGAUACGGUAGGGCUAGUGUAGAAGGUGUCAUGG”, the “apparent Kd” value came out at 0.128 µM under setting [3] and 0.103 µM under setting [4].
For “UGUUGUAUUACAGGAUAUCUAUUGUUUUUGUUUAGAGAAGGGUAUUCACAUGAGGAUCACCCAUGUAUAUACGAGGAAGUUGUG”, the “apparent Kd” value runs as follows: under setting [1], 0.0628 µM; under setting [2], 0.072 µM.
In the case of “UGUGUGUGACAGGAUAUGCUGGUUGUGUGGCGGGUAGAAGGGUCUACAUGAGGAUCACCCAUGUGGCCGGUUGG”, the “apparent Kd” value reads like this: under setting [3], 0.0228 µM; under setting [4], 0.0215 µM.
On to “GUUCUUCCUGUAAGGAUAUCCAUGUAUCAAAGUAUGGAGAAGGUACAUGAGGAUCACCCAUGUCACCCGCGUUA”, for which the “apparent Kd” value under setting [3] worked out at 0.0228 µM and the “apparent Kd” value under setting [4] was 0.0496 µM.
Consider “GAAUACCUAGGAUAUACAUGAGGAUCACCCAUGUCAGUAGACUCGGAAAAGUCUCUCAGUAGAAGGAGGACCAG”, for which the “apparent Kd” value worked out at 0.0353 µM under setting [3] and 0.0793 µM under setting [4].
Take “UGUCCAUAGCAGAAGGCAUGUCAAAAGACAUGAGGAUCACCCAUGUAAGCAUGAGGAUAUGCUAUGGACUAAGAGCGAAAGCUC”: the “apparent Kd” value came out at 0.00914 µM under setting [3] and 0.00578 µM under setting [4].
In the case of “UGUCGGAGCAGAGGAUAUUACAUGAGGAUCACCCAUGUAUGAACCAAUAGCUGGAAAGAGCAAUGUAAGAAGGCUGCUCCGACA”, the “apparent Kd” value stood at 0.0197 µM under setting [3] and 0.181 µM under setting [4].
“CCUGUCGCAUGAGGAUAUGGUCAGCUUUGCUGACCAGAAGGCAUGUCAAUAGACAUGAGGAUCACCCAUGUAGUUAAGACAGGA”: the “apparent Kd” value amounted to 0.615 µM under setting [1] and 0.0467 µM under setting [2].
Consider “AGGUACAUCGGAGGAUAUCAUGUAAAUACAUGAGGAUCACCCAUGUCGAUGGAGACAUCGGAGAUUGAGAAGGCCGAUGUACCG”, for which the “apparent Kd” value is, setting by setting: under setting [1], 0.152 µM; under setting [2], 0.00862 µM.
With “GUGGUACAUGAGGAUCACCCAUGUGUGGGCGCAUGAGGAUAUGUCAGUCCCUGAAGUACGAUAGAAGGCAUGGUGA”, the “apparent Kd” value came out at 0.201 µM under setting [1] and 0.302 µM under setting [2].
On to “CUUGUUUAAGUGAGGAUAUACUGUUAGUAAUGAUUGUAGAAGGUACAUGAGGAUCACCCAUGUUUAUUUAUAUU”, for which the “apparent Kd” value stood at 0.0178 µM under setting [3] and 0.0167 µM under setting [4].
On to “AAAACAUGAGGAUCACCCAUGUAAAGAACGGUUAAUAAAUGUGAGGAUAUACUAAAAUUUACGUAGUAGAAGGCACUGGGUACA”, for which the “apparent Kd” value runs as follows: under setting [1], 0.0208 µM; under setting [2], 0.0251 µM.
The matching figures for “ACCAGGGAUUCAGGAUAUAUUAGCCGAGGCCGCGUAGAAGGGAAAUCCUGACAUGAGGAUCACCCAUGUCGACCCGCCUUCCUA”: 0.0476 µM and 0.0468 µM.
In the case of “CUAUUUUGUGCCUCAUUUACAUGAGGAUCACCCAUGUUAACUUAGGAUAUAUUUAUAUUGUUAGAGUAGAAGGAAGUACAUUUU”, the “apparent Kd” value under setting [3] worked out at 0.162 µM and the “apparent Kd” value under setting [4] was 0.133 µM.
Regarding “AAACCGUGUGGAGGAUAUGCAGUUGAGGUAAGGCGGCAGCUCUAUACGACAGCAGAAGGCCACAUGAGGAUCACCCAUGUAGGU”, the “apparent Kd” value was 0.122 µM under setting [3] and 0.0532 µM under setting [4].
As to “GUAGGCGACCAGAAGGGUGACAUGAGGAUCACCCAUGUAGAUGUGUUCCCGCUUGGGAGCCGUCCACAGGAUAUGGUUGGUUAU”, the “apparent Kd” value under setting [1] turned out to be 0.0499 µM and the “apparent Kd” value under setting [2] was 0.0745 µM.

The apparent Kd is the concentration giving half-maximal binding under the conditions of the assay.

For the origin of these results see the EternaBench riboswitch data.
